Assay results from ChEMBL document CHEMBL1127358 (J Med Chem, 1994).

Experiments:
[1] = target: Muscarinic acetylcholine receptor M3 (Rattus norvegicus, UniProt P08483); test: Tested for affinity constant against M3 muscarinic receptor in rat submaxillary gland using [3H]NMS; type: tissue-based
[2] = Tested for affinity constant against M4 muscarinic receptor in NG 108-15 cell homogenates using [3H]NMS; type: cell-based
[3] = target: T1, Muscarinic acetylcholine receptor M3 (Cavia porcellus, UniProt Q8VH26); test: Antagonistic activity against M3 muscarinic receptor in guinea pig left ileum derived by plotting log(DR - 1) vs log[antagonist]; type: functional, tissue-based; conditions: read-out: pA2 (converted)
Procedure, shortened: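 Guinea pig tissue. Ileum: terminal segments about 2 cm, 1 g tension, 37 °C, Tyrode solution, isotonic recording. Carbachol dose–response curves (0.01–0.5 μM) at 30 min intervals, second curve as control. Repeated after 60 min antagonist incubation. Dose ratios at agonist EC50, one to six antagonist concentrations, each tested 4–8 times. pA2 from Schild plot of log(DR−1); mean ± SE.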

[4] = target: T2, Muscarinic acetylcholine receptor M2 (Rattus norvegicus, UniProt P10980); test: Tested for affinity constant against M2 muscarinic receptor rat heart using [3H]-NMS
T2 sequence (P10980 whole entry): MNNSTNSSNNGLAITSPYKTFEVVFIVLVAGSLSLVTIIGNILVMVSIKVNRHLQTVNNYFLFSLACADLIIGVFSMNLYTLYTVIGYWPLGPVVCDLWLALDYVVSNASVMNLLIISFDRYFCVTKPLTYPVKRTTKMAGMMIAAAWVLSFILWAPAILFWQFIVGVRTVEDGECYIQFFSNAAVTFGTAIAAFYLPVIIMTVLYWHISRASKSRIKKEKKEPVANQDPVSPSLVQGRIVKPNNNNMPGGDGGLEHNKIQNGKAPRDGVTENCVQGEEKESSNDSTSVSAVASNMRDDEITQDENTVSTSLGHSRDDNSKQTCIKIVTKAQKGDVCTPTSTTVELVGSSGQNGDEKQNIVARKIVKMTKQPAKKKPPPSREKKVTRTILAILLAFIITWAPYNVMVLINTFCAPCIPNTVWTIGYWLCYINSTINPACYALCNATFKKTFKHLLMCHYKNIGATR

[5] = target: T3, Muscarinic acetylcholine receptor M1 (Rattus norvegicus, UniProt P08482); test: Tested for affinity constant against M1 muscarinic receptor in rat cortex using [3H]pirenzepine
T3 sequence (P08482 whole entry): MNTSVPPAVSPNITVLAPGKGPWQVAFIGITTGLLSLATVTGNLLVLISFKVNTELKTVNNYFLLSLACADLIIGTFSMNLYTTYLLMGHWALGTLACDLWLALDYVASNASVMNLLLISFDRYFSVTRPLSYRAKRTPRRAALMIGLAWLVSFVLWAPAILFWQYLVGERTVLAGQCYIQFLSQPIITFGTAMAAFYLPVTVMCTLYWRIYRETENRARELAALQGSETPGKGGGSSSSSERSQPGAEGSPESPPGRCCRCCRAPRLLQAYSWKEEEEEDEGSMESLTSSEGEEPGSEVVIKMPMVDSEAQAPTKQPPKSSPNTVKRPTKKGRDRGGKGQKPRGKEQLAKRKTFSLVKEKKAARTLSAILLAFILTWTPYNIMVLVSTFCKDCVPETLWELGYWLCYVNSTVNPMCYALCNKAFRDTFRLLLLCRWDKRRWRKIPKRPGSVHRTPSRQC

[6] = target: Muscarinic acetylcholine receptor M2 (Cavia porcellus); test: Antagonistic activity against M2 muscarinic receptor in guinea pig left atrium derived by plotting log(DR - 1) vs log[antagonist]; conditions: read-out: pA2 (converted)
[7] = system: Muscarinic acetylcholine receptors M2 & M3 (Cavia porcellus); test: Selectivity ratio is the antilog of the difference between the pA2 values at guinea pig left atrium and ileum muscarinic receptors
[8] = target: Muscarinic acetylcholine receptor M3 (Rattus norvegicus) (UniProt P08483); test: Inhibitory activity against M3 muscarinic receptor binding in rat submaxillary gland by [3H]NMS at 10 uM concentration; type: tissue-based
Procedure, shortened: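 Rat submaxillary gland homogenate. […] Nonspecific binding defined with 10 μM atropine. Percent inhibition of specific binding scored, with IC50 not derivable when inhibition stayed below 50%.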

[9] = target: T1, Muscarinic acetylcholine receptor M3; test: Antagonistic activity against M3 muscarinic receptor in guinea pig left ileum derived by plotting log(DR - 1) vs log[antagonist]; inactive up to a concentration of 10; type: functional, tissue-based; conditions: read-out: pA2 (converted)
Procedure, shortened: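 Guinea pig ileum segments at 37 °C in Tyrode solution, isotonic recording. Carbachol dose–response curves were run before and after 60 min antagonist incubation. Compounds were tested up to 10 μM antagonist, and inactivity was scored up to that concentration.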

Muscarinic acetylcholine receptor M3 (Rattus norvegicus, UniProt P08483), sequence (P08483 whole entry): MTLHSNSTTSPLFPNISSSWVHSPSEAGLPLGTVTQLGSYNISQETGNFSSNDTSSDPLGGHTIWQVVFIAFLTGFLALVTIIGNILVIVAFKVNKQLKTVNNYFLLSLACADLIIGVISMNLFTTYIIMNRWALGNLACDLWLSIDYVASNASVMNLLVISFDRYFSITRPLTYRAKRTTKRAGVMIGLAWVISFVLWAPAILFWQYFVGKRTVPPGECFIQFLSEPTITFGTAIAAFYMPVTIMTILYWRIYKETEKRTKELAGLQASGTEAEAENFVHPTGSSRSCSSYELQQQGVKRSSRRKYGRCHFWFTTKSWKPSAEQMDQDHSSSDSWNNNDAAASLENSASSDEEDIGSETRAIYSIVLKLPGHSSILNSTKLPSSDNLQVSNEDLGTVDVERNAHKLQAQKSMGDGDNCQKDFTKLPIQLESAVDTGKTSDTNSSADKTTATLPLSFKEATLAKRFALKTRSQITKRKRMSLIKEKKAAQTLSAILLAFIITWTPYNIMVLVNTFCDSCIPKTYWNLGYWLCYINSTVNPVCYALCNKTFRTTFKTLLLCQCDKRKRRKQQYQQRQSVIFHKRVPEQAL
T1 sequence (Q8VH26 whole entry): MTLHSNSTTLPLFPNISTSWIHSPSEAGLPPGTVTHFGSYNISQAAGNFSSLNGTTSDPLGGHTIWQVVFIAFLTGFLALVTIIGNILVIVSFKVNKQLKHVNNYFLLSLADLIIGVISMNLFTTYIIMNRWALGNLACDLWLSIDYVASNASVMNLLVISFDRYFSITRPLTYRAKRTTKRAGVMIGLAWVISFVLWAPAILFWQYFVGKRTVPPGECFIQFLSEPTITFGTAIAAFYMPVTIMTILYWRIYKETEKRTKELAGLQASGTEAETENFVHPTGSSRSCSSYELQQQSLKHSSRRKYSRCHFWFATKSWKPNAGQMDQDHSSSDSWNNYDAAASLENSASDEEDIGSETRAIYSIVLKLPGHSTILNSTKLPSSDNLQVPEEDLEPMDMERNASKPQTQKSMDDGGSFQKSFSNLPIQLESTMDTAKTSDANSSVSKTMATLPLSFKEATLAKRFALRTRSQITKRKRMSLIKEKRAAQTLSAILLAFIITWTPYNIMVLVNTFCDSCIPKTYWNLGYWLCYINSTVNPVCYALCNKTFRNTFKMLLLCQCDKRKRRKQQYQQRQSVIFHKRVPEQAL
Muscarinic acetylcholine receptor M3 (Rattus norvegicus), sequence (P08483 whole entry, looked up): as the sequence (P08483 whole entry) above

Row | SMILES | Ki [1] | Log Ki [2] | Kb [3] | Ki [4] | Ki [5] | Kb [6] | Ratio [7] | inhibition [8] | Kb [9]
1 | CN(CCCCCCCCN(C)CCCCCCN(CC(=O)N1c2ccccc2C(=O)Nc2cccnc21)CC(=O)N1c2ccccc2C(=O)Nc2cccnc21)CCCCCCN(CC(=O)N1c2ccccc2C(=O)Nc2cccnc21)CC(=O)N1c2ccccc2C(=O)Nc2cccnc21.O=C(O)C(=O)O.O=C(O)C(=O)O.O=C(O)C(=O)O.O=C(O)C(=O)O | 155 nM | -7.05 | 759 nM | 21.9 nM | 4.79 nM | 15.5 nM | 49 |  | 
2 | COc1ccccc1CN(CCCCCCN(C)CCCCCCCCN(C)CCCCCCN(CC(=O)N1c2ccccc2C(=O)Nc2cccnc21)Cc1ccccc1OC)CC(=O)N1c2ccccc2C(=O)Nc2cccnc21.O=C(O)C(=O)O.O=C(O)C(=O)O.O=C(O)C(=O)O.O=C(O)C(=O)O | 251 nM | -7.8 | 2040 nM | 3.72 nM | 1.26 nM | 47.9 nM | 26 |  | 
3 | CN(CCCCCCCCN(C)CCCCCCNCC(=O)N1c2ccccc2C(=O)Nc2cccnc21)CCCCCCNCC(=O)N1c2ccccc2C(=O)Nc2cccnc21 | 174 nM | -8.52 |  | 2.4 nM | 1.7 nM |  |  |  | 
4 | CN(CCCCCCN)CCCCCCCCN(C)CCCCCCNCC(=O)N1c2ccccc2C(=O)Nc2cccnc21 | 468 nM | -7.74 | 661 nM |  | 2.69 nM |  |  |  | 
5 | COc1ccccc1CNCCCCCCN(C)CCCCCCCCN(C)CCCCCCNCc1ccccc1OC |  |  |  |  |  |  | 48 |  | 
6 | COc1ccccc1CN(CCCCCCN(C)CCCCCCCCN(C)CCCCCCNCC(=O)N1c2ccccc2C(=O)Nc2cccnc21)CC(=O)N1c2ccccc2C(=O)Nc2cccnc21.O=C(O)C(=O)O.O=C(O)C(=O)O.O=C(O)C(=O)O.O=C(O)C(=O)O |  | -8.22 | 417 nM | 1.58 nM | 1.86 nM | 1.58 nM | 260 | < 50% | 
7 | CCCCN(CC(=O)N1c2ccccc2C(=O)Nc2cccnc21)CC(=O)N1c2ccccc2C(=O)Nc2cccnc21 |  |  |  |  |  | 1580 nM | > 6 |  | > 10000 nM
8 | COc1ccccc1CNCCCCCCN(C)CCCCCCCCN(C)CCCCCCN(CC(=O)N1c2ccccc2C(=O)Nc2cccnc21)CC(=O)N1c2ccccc2C(=O)Nc2cccnc21.O=C(O)C(=O)O.O=C(O)C(=O)O.O=C(O)C(=O)O.O=C(O)C(=O)O | 2510 nM | -7.9 | 447 nM | 18.6 nM | 15.8 nM | 4.57 nM | 98 |  | 
9 | CCN(CC)CCCCCCNCC(=O)N1c2ccccc2C(=O)Nc2cccnc21 |  |  | 832 nM |  |  | 251 nM | 3 |  | 
10 | CN(CCCCCCN)CCCCCCCCN(C)CCCCCCN(CC(=O)N1c2ccccc2C(=O)Nc2cccnc21)CC(=O)N1c2ccccc2C(=O)Nc2cccnc21.O=C(O)C(=O)O.O=C(O)C(=O)O.O=C(O)C(=O)O.O=C(O)C(=O)O | 6760 nM | -6.72 | 1550 nM | 12.9 nM | 2.51 nM | 5.89 nM | 260 |  | 
11 | COc1ccccc1CNCCCCCCNCCCCCCCCNCCCCCCN |  |  | 1550 nM |  |  | 91.2 nM | 17 |  | 
12 | CCN(CC)CCCCCCN(CC(=O)N1c2ccccc2C(=O)Nc2cccnc21)Cc1ccccc1OC |  |  | 1260 nM |  |  | 178 nM | 7 |  | 
13 | CCN(CC)CCCCCCNCc1ccccc1OC |  |  |  |  |  | 2510 nM | > 4 |  | > 10000 nM
14 | COc1ccccc1CNCCCCCCNCCCCCCCCNCCCCCCNCc1ccccc1OC [METHOCTRAMINE] |  | -7.58 |  |  |  |  |  |  | 
15 | COc1ccccc1CNCCCCCCN(C)CCCCCCCCN(C)CCCCCCNCC(=O)N1c2ccccc2C(=O)Nc2cccnc21 | 794 nM | -7.24 | 575 nM | 1.7 nM | 28.2 nM | 3.09 nM | 190 |  | 
16 | CCN(CC)CCCCC1CCN(CC(=O)N2c3ccccc3C(=O)Nc3cccnc32)CC1 | 251 nM | -7.82 | 100 nM |  | 105 nM |  |  |  | 
17 | CCN(CC)CCCCCCN(CC(=O)N1c2ccccc2C(=O)Nc2cccnc21)CC(=O)N1c2ccccc2C(=O)Nc2cccnc21 |  |  |  |  |  | 1050 nM | > 10 |  | > 10000 nM
18 | CN(CCCCCCN)CCCCCCCCN(C)CCCCCCN |  |  | 7590 nM |  |  | 282 nM | 27 |  | 
19 | CN(CCCCCCCCN(C)CCCCCCN(CC(=O)N1c2ccccc2C(=O)Nc2cccnc21)CC(=O)N1c2ccccc2C(=O)Nc2cccnc21)CCCCCCNCC(=O)N1c2ccccc2C(=O)Nc2cccnc21 [TRIPITRAMINE] |  | -7.93 |  |  |  |  |  |  | 
